According to ChEMBL document CHEMBL2311305, “Antiproliferative potency of novel benzofuran-2-carboxamides on tumour cell lines: cell death mechanisms and determination of crystal structure” (Eur J Med Chem, 2013):
Activity calls are given as the source filed them. The calls are words filed in the database; no cut-off is given here.

Legend:
HeLa = experiment: Cytotoxicity against human HeLa cells after 72 hrs by MTT assay; assay type: functional, cell-based; settings: Homo sapiens, HeLa, 72 h
Summary of the method: (§1)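 Cells seeded at 3000-6000 per well on day 0, according to cell line doubling time. Compound added in five 10-fold dilutions, 72-h incubation, then MTT colorimetric read-out. Absorbances converted to percentage growth by NCI formulae. IC50 obtained by linear regression between the concentrations bracketing PG 50; ">100" assigned when no concentration reaches it. Quadruplicate points, three independent experiments.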

MIA PaCa-2 = experiment: Cytotoxicity against human MIAPaCa2 cells after 72 hrs by MTT assay; assay type: functional, cell-based; summary of the method: as §1
WI-38 = experiment: Cytotoxicity against human WI38 cells after 72 hrs by MTT assay; assay type: cell-based; settings: Homo sapiens, WI-38, 72 h; summary of the method: as §1
SW-620 [1] = experiment: Cytotoxicity against human SW620 cells after 72 hrs by MTT assay; assay type: functional, cell-based; settings: Homo sapiens, SW-620, 72 h; summary of the method: as §1
MCF7 = experiment: Cytotoxicity against human MCF7 cells after 72 hrs by MTT assay; assay type: functional, cell-based; summary of the method: as §1
SK-BR-3 = experiment: Cytotoxicity against human SKBR3 cells after 72 hrs by MTT assay; assay type: functional, cell-based; settings: SK-BR-3, 72 h; summary of the method: as §1
SW-620 [2] = experiment: Induction of cell cycle arrest in human SW620 cells assessed as G2/M phase cells at 10 uM after 24 hrs by PI-staining based flow cytometric analysis (reference value: 9.3 +/- 2.6%); assay type: functional
SW-620 [3] = experiment: Induction of apoptosis in human SW620 cells assessed as caspase9 activation at 10 uM after 24 to 48 hrs by caspase protease assay; assay type: functional, cell-based
Summary of the method: (§2)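 Compound at 5 µM on SK-BR-3 and 10 µM on SW620. Cells harvested after 24 and 48 h, washed in PBS, lysed 10 min on ice, centrifuged. Lysate diluted to 3 mg/mL protein and mixed with DTT-containing reaction buffer and caspase-3, -8 or -9 substrate. Incubated 90 min at 37 °C in the dark. Absorbance read at 405 nm, duplicates, compared with untreated control.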

SW-620 [4] = experiment: Induction of apoptosis in human SW620 cells assessed as caspase3 activation at 10 uM after 24 to 48 hrs by caspase protease assay; assay type: functional, cell-based; summary of the method: as §2
SW-620 [5] = experiment: Induction of cell cycle arrest in human SW620 cells assessed as G2/M phase cells at 10 uM after 48 hrs by PI-staining based flow cytometric analysis (reference value: 8.5 +/- 1.6%); assay type: functional
SW-620 [6] = experiment: Induction of cell cycle arrest in human SW620 cells assessed as G2/M phase cells at 5 uM after 48 hrs by PI-staining based flow cytometric analysis (reference value: 8.5 +/- 1.6%); assay type: functional
SW-620 [7] = experiment: Induction of cell cycle arrest in human SW620 cells assessed as S phase cells at 10 uM after 48 hrs by PI-staining based flow cytometric analysis (reference value: 41.6 +/- 0.3%); assay type: functional
SW-620 [8] = experiment: Induction of cell cycle arrest in human SW620 cells assessed as S phase cells at 5 uM after 48 hrs by PI-staining based flow cytometric analysis (reference value: 41.6 +/- 0.3%); assay type: functional
SW-620 [9] = experiment: Induction of cell cycle arrest in human SW620 cells assessed as G1 phase cells at 10 uM after 48 hrs by PI-staining based flow cytometric analysis (reference value: 49.9 +/- 1.4%); assay type: functional
SW-620 [10] = experiment: Induction of cell cycle arrest in human SW620 cells assessed as G1 phase cells at 5 uM after 48 hrs by PI-staining based flow cytometric analysis (reference value: 49.9 +/- 1.4%); assay type: functional
SW-620 [11] = experiment: Induction of cell cycle arrest in human SW620 cells assessed as subG1 phase cells at 10 uM after 48 hrs by PI-staining based flow cytometric analysis (reference value: 5.8 +/- 0.3%); assay type: functional
SW-620 [12] = experiment: Induction of cell cycle arrest in human SW620 cells assessed as subG1 phase cells at 5 uM after 48 hrs by PI-staining based flow cytometric analysis (reference value: 5.8 +/- 0.3%); assay type: functional
SW-620 [13] = experiment: Induction of cell cycle arrest in human SW620 cells assessed as G2/M phase cells at 5 uM after 24 hrs by PI-staining based flow cytometric analysis (reference value: 9.3 +/- 2.6%); assay type: functional
SW-620 [14] = experiment: Induction of cell cycle arrest in human SW620 cells assessed as S phase cells at 10 uM after 24 hrs by PI-staining based flow cytometric analysis (reference value: 38.3 +/- 0.4%); assay type: functional
SW-620 [15] = experiment: Induction of cell cycle arrest in human SW620 cells assessed as S phase cells at 5 uM after 24 hrs by PI-staining based flow cytometric analysis (reference value: 38.3 +/- 0.4%); assay type: functional
SW-620 [16] = experiment: Induction of cell cycle arrest in human SW620 cells assessed as G1 phase cells at 10 uM after 24 hrs by PI-staining based flow cytometric analysis (reference value: 52.6 +/- 2.3%); assay type: functional
SW-620 [17] = experiment: Induction of cell cycle arrest in human SW620 cells assessed as G1 phase cells at 5 uM after 24 hrs by PI-staining based flow cytometric analysis (reference value: 52.6 +/- 2.3%); assay type: functional
SW-620 [18] = experiment: Induction of cell cycle arrest in human SW620 cells assessed as subG1 phase cells at 10 uM after 24 hrs by PI-staining based flow cytometric analysis (reference value: 18.1 +/- 3.8%); assay type: functional
SW-620 [19] = experiment: Induction of cell cycle arrest in human SW620 cells assessed as subG1 phase cells at 5 uM after 24 hrs by PI-staining based flow cytometric analysis (reference value: 18.1 +/- 3.8%); assay type: functional

SMILES	IC50 (HeLa) [µM]	IC50 (MIA PaCa-2; Homo sapiens, MIA PaCa-2, 72 h) [µM]	IC50 (WI-38) [µM]	IC50 (SW-620 [1]) [µM]	IC50 (MCF7; Homo sapiens, MCF7, 72 h) [µM]	IC50 (SK-BR-3) [µM]	further results
O=C(Nc1nc2ccc([N+](=O)[O-])cc2s1)c1cc2ccccc2o1	17.5	> 100	72.9	> 100	63.9	> 100	
CC(=O)Nc1ccc(NC(=O)c2cc3ccccc3o2)cn1	0.9	3.1	0.4	1.1	7.6	59.8	Activity (SW-620 [2]): 25.3%; Activity (SW-620 [3]): Active; Activity (SW-620 [4]): Active; Activity (SW-620 [5]): 9.5%; Activity (SW-620 [6]): 11.2%; Activity (SW-620 [7]): 45.4%; Activity (SW-620 [8]): 44.9%; Activity (SW-620 [9]): 45.2%; Activity (SW-620 [10]): 43.9%; Activity (SW-620 [11]): 4.3%; Activity (SW-620 [12]): 4.7%; Activity (SW-620 [13]): 10.7%; Activity (SW-620 [14]): 31.4%; Activity (SW-620 [15]): 42.6%; Activity (SW-620 [16]): 43.5%; Activity (SW-620 [17]): 46.8%; Activity (SW-620 [18]): 18.2%; Activity (SW-620 [19]): 18.1%
CN(C)c1ccc(NC(=O)c2cc3ccccc3o2)cc1	49.1		81.2	54.2		> 100	IC50 (MIA PaCa-2; mia paca-2): 49.6 µM; IC50 (MCF7; mcf7): 8.5 µM
N#Cc1ccc2nc(NC(=O)c3cc4ccccc4o3)sc2c1	89.6	> 100	34.9	> 100	21.5	> 100	
O=C(Nc1nc2ccc(C3=NCCN3)cc2s1)c1cc2ccccc2o1	59.8	97.1	59.2	56.4	50.9	> 100	
O=C(Nc1ccc([N+](=O)[O-])cc1)c1cc2ccccc2o1	11.4	26.6	47.6	27.9	4.9	> 100	
N#Cc1ccc(NC(=O)c2cc3ccccc3o2)cc1	7.6	27.1	7.9	7.4	7.6	34.2	
O=C(Nc1ccc([N+](=O)[O-])cn1)c1cc2ccccc2o1	42.4	73.1	37.8	76.5	82.8	> 100	
